pPAFAH FP inh – pPAFAH (human) enzyme inhibition. inhibition, % at 3.39 µM. Q13093. 1.5% of 330,000 active. AID 463082. recombinant pPAFAH, FP-rhodamine probe fluorescence polarization;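 active = inhibition above the mean inhibition across the screen plus 3 SD, cut at about 25% in these data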;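 note: inhibitors block binding of the rhodamine activity-based probe so polarization drops; 0% = enzyme with DMSO and 100% = wells lacking pPAFAH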
Target sequence (Q13093 whole entry, looked up): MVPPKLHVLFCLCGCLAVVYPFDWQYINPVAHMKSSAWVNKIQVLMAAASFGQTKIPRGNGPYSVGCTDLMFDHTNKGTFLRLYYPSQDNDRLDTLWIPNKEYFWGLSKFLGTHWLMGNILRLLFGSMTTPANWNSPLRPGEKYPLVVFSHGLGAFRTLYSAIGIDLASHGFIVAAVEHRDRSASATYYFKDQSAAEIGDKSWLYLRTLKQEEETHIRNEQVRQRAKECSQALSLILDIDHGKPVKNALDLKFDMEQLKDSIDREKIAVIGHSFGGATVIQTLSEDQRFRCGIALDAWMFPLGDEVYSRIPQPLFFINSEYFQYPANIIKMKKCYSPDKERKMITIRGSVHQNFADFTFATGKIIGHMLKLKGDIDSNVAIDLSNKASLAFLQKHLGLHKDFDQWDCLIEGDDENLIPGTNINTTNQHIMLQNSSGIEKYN
PAFAH1B3 inh – PAFAH1B3 (human) inhibition; Q15102; recombinant PAFAH1B3, FP-rhodamine probe, fluorescence polarization; inhibition, % at 3.39 µM; 0.28% of 340,000 active; AID 492972;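 active = inhibition above the screen-wide average of all tested compounds plus 3 SD, cut at about 25% in these data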;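 note: 0% = enzyme with DMSO only and 100% = wells lacking PAFAH1B3 protein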
PAFAH1B2 FP inh – PAFAH1B2 (human) inhibition; recombinant PAFAH1B2, FP-rhodamine activity probe, fluorescence polarization; inhibition, % at 3.39 µM; 1.2% of 340,000 active;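 active = inhibition above the mean of all tested compounds plus 3 SD, cut at about 24% in these data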;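 note: 0% = enzyme with DMSO and 100% = wells lacking PAFAH1B2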
Target sequence (P68402 whole entry, looked up): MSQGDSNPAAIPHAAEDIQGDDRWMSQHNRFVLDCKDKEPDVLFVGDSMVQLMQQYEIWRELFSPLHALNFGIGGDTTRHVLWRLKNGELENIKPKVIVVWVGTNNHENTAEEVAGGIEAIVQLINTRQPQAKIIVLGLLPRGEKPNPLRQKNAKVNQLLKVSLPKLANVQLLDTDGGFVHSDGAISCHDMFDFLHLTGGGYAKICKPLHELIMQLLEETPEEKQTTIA
PAFAH2 FP inh – inhibitors of human PAFAH2; inhibition, % at 3.39 µM; recombinant PAFAH2, FP-rhodamine activity probe, fluorescence polarization; Q99487; 0.99% of 340,000 active; AID 492956;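 active = inhibition above the mean over all tested compounds plus 3 SD, cut at about 30% in these data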;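 note: inhibitors block probe labeling of enzyme so polarization drops; 0% = enzyme with DMSO and 100% = wells lacking PAFAH2 protein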
ABHD4 inh – inhibitors of mouse ABHD4; inhibition, % at 8.92 µM; purified mABHD4, FP-Rh probe fluorescence polarization; 0.54% of 370,000 active; Q8VD66;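 active = inhibition exceeding the mean over every tested compound plus 3 SD, cut at about 30% in these data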;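 note: 0% = plate median of compound wells and 100% = S159A mutant with DMSO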
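Doses – 8.92 µM, single dose · Material – wild-type mouse ABHD4 protein · Replication – single well per compound (singlicate) · Measure – percent inhibition of probe binding, normalized to plate controls · Schedule – 45 min compound pre-incubation plus 60 min probe step, 25 °C · Detection – fluorescence polarization with parallel and perpendicular emission, 525/598 nm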
HTRA1 inh – blocks human HTRA1 serine peptidase; Q92743; AID 504803; 0.5% of 340,000 active; inhibition, % at 5.96 µM; recombinant HTRA1, FP-rhodamine activity-based probe, fluorescence polarization; in the data active = inhibition above about 36%;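 note: 0% = enzyme with DMSO and 100% = wells lacking enzyme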
PAFAH2 FP conf – confirmation of human PAFAH2 inhibitors; shares compounds with PAFAH2 FP inh; recombinant PAFAH2, FP-rhodamine activity probe, fluorescence polarization; inhibition, % at 3.39 µM; 65% of 2,300 active;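 active = mean inhibition over three repeats above a set limit taken from the earlier primary screen, cut at about 30% in these data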;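 note: inhibitor blocks binding of rhodamine activity probe so polarization falls; 0% = enzyme with DMSO and 100% = wells lacking PAFAH2 protein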
The depositor's hits bear a star. Rows were chosen to be rich in hits. Some 2.8% of all compounds tested hit in one or more screens of this group.

`N=C1/C(=C/c2ccc(Br)o2)C(=O)N=C2SC(CC(=O)N3CCCC3)=NN12` gave pPAFAH FP inh 5, PAFAH1B3 inh 0, PAFAH1B2 FP inh 9, PAFAH2 FP inh 31*, ABHD4 inh -21, HTRA1 inh -14 and PAFAH2 FP conf 12.
For CC(=O)N1CCN(S(=O)(=O)c2cccc(C(=O)OCC(=O)Nc3c(Cl)cccc3C(F)(F)F)c2)CC1 the results were PAFAH1B3 inh 2, PAFAH1B2 FP inh 4, PAFAH2 FP inh 44*, ABHD4 inh -4, HTRA1 inh -1 and PAFAH2 FP conf 32*.
Screening CC1CCN(C(=O)COC(=O)c2cccs2)CC1 returned pPAFAH FP inh 6, PAFAH1B3 inh 3, PAFAH1B2 FP inh 6, PAFAH2 FP inh 35*, ABHD4 inh -7, HTRA1 inh 2 and PAFAH2 FP conf 21.
`CCC(C)N(c1nc(C)nc2c1nnn2Cc1ccccc1)C(C)CC` (stereo unspecified) gave ABHD4 inh -3.
Screening O=C(COC(=O)/C=C/c1cccc(F)c1)NC1CC1 returned pPAFAH FP inh -1, PAFAH1B3 inh 3, PAFAH1B2 FP inh 0, PAFAH2 FP inh 34*, ABHD4 inh -3, HTRA1 inh -5 and PAFAH2 FP conf 18.
For C[C@H]1[C@H](NC(=O)c2ccc(C(F)(F)F)cc2)CC[C@@]23CCCN2C(=O)CCC[C@@H]13 the results were ABHD4 inh -3.
For Cn1c(=O)c(=O)n(C)c2cc(S(=O)(=O)N3CCN(CCO)CC3)ccc21 the results were ABHD4 inh 1.
For CC1(C)CC(=O)c2cc3c(nc2C1)CC(C)(C)CC3=O the results were pPAFAH FP inh 3, PAFAH1B3 inh 1, PAFAH1B2 FP inh 9, PAFAH2 FP inh 50*, ABHD4 inh 5, HTRA1 inh -4 and PAFAH2 FP conf 34*.
Cc1ccc(C)c(NC(=O)[C@@H]2CCCN2S(=O)(=O)c2cccc3cccnc23)c1 was read as ABHD4 inh 0.
O=C(Nc1nnc(SCc2ccccc2Cl)s1)C1COc2ccccc2O1 (stereo unspecified) was read as pPAFAH FP inh 5, PAFAH1B3 inh 5, PAFAH1B2 FP inh 11, PAFAH2 FP inh 52*, ABHD4 inh -8, HTRA1 inh -3 and PAFAH2 FP conf 41*.
`CSc1ncccc1C(=O)OCC(=O)Nc1ccc(C)c(S(=O)(=O)N2CCOCC2)c1` gave pPAFAH FP inh 6, PAFAH1B3 inh 1, PAFAH1B2 FP inh 3, PAFAH2 FP inh 29, ABHD4 inh 1 and HTRA1 inh -5.
`N=C1C(c2nc(-c3ccc(Cl)cc3)cs2)=C(O)CN1CCCN1CCOCC1` gave pPAFAH FP inh 20, PAFAH1B3 inh 5, PAFAH1B2 FP inh 3, PAFAH2 FP inh 30*, ABHD4 inh 18, HTRA1 inh 12 and PAFAH2 FP conf 30*.
COC(=O)[C@H](C(C)C)N(CCCc1cn(CC2CCCCC2)nn1)S(=O)(=O)c1ccc(F)cc1Br was read as ABHD4 inh -3.
For O=C(COC(=O)c1ccc2ncsc2c1)NCc1ccccc1Cl the results were pPAFAH FP inh 0, PAFAH1B3 inh 3, PAFAH1B2 FP inh 8, PAFAH2 FP inh 84*, ABHD4 inh -8, HTRA1 inh -4 and PAFAH2 FP conf 67*.
`COc1cccc(NC(=O)C2CCCN2C(=O)NCc2ccccc2OC)c1` (stereo unspecified) gave ABHD4 inh 5.
Screening Cc1ccc(S(=O)(=O)N2CCOCC2)cc1NC(=O)COC(=O)c1ccc(Cl)s1 returned pPAFAH FP inh 3, PAFAH1B3 inh 6, PAFAH1B2 FP inh 6, PAFAH2 FP inh 44*, ABHD4 inh 0, HTRA1 inh -13 and PAFAH2 FP conf 32*.
O=C(COC(=O)/C=C/c1ccco1)NCCc1ccccc1 was read as pPAFAH FP inh 5, PAFAH1B3 inh 12, PAFAH1B2 FP inh 2, PAFAH2 FP inh 32*, ABHD4 inh -1, HTRA1 inh -2 and PAFAH2 FP conf 21.
For Cc1ccccc1C(=O)NNC(=O)C12CC3CC(CC(C3)C1)C2 the results were pPAFAH FP inh 0, PAFAH1B3 inh 1, PAFAH1B2 FP inh 9, PAFAH2 FP inh 0, ABHD4 inh -8 and HTRA1 inh 4.
CCC(=O)Nc1ccc2c(c1)C(=O)N(C)[C@@H]1CC[C@@H](CC(=O)OC)O[C@H]1CO2 was read as ABHD4 inh 4.
CC(C)[C@@H](CO)N(Cc1cn(Cc2ccccc2)nn1)S(=O)(=O)c1ccccc1Br was read as ABHD4 inh 1.
For CCN(CC(=O)NCc1ccc(Cl)cc1)C(=O)NCc1ccc(Cl)cc1 the results were pPAFAH FP inh 5, PAFAH1B3 inh -3, PAFAH1B2 FP inh 8, PAFAH2 FP inh 17, ABHD4 inh -2 and HTRA1 inh 4.
For O=C(NN=Cc1c(O)ccc2ccccc12)c1ccncc1 the results were PAFAH1B3 inh 18, PAFAH1B2 FP inh 4, PAFAH2 FP inh -1, ABHD4 inh 16 and HTRA1 inh 22.
`CCCc1c(C(=O)NNc2ccc(C)cc2)cnn1-c1ccccc1` gave pPAFAH FP inh 4, PAFAH1B3 inh -1, PAFAH1B2 FP inh 4, PAFAH2 FP inh 33*, ABHD4 inh 10, HTRA1 inh -3 and PAFAH2 FP conf 14.
For Cc1ccc(C(=O)O/N=C2\CCCc3ccccc32)cc1 the results were pPAFAH FP inh 11, PAFAH1B3 inh 5, PAFAH1B2 FP inh 5, PAFAH2 FP inh 42*, ABHD4 inh -3, HTRA1 inh -20 and PAFAH2 FP conf 40*.
For CC(C)(C)c1ccc(S(=O)(=O)N2CCC(C(=O)NCCC3=CCCCC3)CC2)cc1 the results were ABHD4 inh -2.
`Nc1cc(C(=O)OCC(=O)NCc2ccco2)ccc1Cl` gave pPAFAH FP inh 16, PAFAH1B3 inh 0, PAFAH1B2 FP inh 1, PAFAH2 FP inh 36*, ABHD4 inh -4, HTRA1 inh -3 and PAFAH2 FP conf 30*.

Source: PubChem (The Scripps Research Institute Molecular Screening Center)
